Laboratory results from ChEMBL document CHEMBL1938337, “Discovery of novel, potent, and selective inhibitors of 3-phosphoinositide-dependent kinase (PDK1)” (J Med Chem, 2011).

Assays:
[1] = target: Angiopoietin-1 receptor (Homo sapiens) (UniProt Q02763); assay: Inhibition of TEK at 1 uM
[2] = target: T1, 3-phosphoinositide-dependent protein kinase 1 (Homo sapiens, UniProt O15530); assay: Inhibition of PDK1-mediated AKT1 phosphorylation at T308 in human SKOV3 cells after 2 hrs by ELISA; type: cell-based, SK-OV-3
T1 sequence (O15530 whole entry): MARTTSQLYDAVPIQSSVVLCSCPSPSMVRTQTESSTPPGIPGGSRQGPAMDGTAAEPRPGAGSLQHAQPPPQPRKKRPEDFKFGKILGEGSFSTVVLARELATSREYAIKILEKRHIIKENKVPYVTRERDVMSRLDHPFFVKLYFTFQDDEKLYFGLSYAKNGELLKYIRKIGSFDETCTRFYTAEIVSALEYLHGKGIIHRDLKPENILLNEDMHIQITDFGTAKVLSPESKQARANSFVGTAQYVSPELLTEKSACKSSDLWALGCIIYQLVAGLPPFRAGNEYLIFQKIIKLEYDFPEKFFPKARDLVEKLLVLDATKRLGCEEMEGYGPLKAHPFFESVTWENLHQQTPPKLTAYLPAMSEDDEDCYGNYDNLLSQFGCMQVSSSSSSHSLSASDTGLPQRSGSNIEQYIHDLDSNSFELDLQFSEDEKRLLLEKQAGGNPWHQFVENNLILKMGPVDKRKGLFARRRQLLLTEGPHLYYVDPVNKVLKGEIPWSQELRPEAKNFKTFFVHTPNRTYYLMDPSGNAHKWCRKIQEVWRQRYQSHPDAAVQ
Procedure, shortened: (§1)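 Cells seeded at 50,000 per well and left to adhere overnight. Inhibitor was added as a 3-fold serial dilution from 0.0169 nM to 10 μM for 2 h, then cells were lysed. Lysates were tested in a commercial pAKT-T308 sandwich ELISA per the kit protocol. IC50 from duplicates, each run repeated at least twice.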

[3] = target: Calcium/calmodulin-dependent protein kinase type II subunit alpha (Homo sapiens) (UniProt Q9UQM7); assay: Inhibition of CAMK2A at 1 uM
Sequence of Calcium/calmodulin-dependent protein kinase type II subunit alpha (Homo sapiens) (Q9UQM7 whole entry): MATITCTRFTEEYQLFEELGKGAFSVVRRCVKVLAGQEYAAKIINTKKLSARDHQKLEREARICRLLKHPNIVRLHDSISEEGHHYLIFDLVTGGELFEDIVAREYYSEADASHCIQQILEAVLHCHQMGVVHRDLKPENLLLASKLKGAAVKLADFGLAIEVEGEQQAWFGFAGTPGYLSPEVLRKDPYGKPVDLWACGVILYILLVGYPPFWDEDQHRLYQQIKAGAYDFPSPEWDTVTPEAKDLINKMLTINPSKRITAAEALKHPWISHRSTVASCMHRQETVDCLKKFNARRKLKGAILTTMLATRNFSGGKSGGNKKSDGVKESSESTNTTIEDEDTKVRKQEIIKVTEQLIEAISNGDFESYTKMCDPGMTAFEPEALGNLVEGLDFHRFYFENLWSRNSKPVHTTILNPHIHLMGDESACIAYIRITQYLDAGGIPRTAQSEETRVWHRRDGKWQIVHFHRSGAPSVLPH

[4] = target: T1, 3-phosphoinositide-dependent protein kinase 1; assay: Inhibition of PDK1-mediated AKT1 phosphorylation at T308 in human A549 cells after 2 hrs by ELISA; type: cell-based; procedure, shortened: as §1
[5] = target: Ephrin type-A receptor 2 (Homo sapiens) (UniProt P29317); assay: Inhibition of EPHA2 at 1 uM
Sequence of Ephrin type-A receptor 2 (Homo sapiens) (P29317 whole entry): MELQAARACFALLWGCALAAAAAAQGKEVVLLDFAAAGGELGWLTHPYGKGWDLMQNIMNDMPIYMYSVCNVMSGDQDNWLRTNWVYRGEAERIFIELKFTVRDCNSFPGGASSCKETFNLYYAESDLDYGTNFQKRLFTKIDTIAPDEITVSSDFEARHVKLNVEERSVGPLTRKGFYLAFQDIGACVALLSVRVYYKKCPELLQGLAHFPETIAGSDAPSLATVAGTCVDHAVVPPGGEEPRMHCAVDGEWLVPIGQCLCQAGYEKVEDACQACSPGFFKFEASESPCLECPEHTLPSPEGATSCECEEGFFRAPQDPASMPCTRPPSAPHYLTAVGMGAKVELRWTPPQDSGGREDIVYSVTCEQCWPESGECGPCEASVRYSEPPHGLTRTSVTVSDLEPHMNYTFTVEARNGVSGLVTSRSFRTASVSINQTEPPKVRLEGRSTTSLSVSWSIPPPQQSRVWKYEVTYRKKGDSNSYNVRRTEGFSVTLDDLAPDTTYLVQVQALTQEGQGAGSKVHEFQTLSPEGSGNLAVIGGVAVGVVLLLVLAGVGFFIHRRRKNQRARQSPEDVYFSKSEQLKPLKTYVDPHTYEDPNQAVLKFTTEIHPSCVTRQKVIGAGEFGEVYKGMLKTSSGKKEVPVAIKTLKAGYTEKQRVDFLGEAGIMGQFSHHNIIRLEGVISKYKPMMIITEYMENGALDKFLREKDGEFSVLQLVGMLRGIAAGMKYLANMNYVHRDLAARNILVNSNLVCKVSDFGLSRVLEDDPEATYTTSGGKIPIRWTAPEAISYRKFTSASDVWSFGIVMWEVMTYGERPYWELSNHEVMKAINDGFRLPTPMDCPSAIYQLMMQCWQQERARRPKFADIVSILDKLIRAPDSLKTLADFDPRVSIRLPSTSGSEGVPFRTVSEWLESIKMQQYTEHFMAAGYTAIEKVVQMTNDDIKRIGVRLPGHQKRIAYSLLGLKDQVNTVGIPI

[6] = target: T2, Serine/threonine-protein kinase TAO2 (Homo sapiens) (UniProt Q9UL54); assay: Inhibition of TAOK2 at 1 uM
T2 sequence (whole entry): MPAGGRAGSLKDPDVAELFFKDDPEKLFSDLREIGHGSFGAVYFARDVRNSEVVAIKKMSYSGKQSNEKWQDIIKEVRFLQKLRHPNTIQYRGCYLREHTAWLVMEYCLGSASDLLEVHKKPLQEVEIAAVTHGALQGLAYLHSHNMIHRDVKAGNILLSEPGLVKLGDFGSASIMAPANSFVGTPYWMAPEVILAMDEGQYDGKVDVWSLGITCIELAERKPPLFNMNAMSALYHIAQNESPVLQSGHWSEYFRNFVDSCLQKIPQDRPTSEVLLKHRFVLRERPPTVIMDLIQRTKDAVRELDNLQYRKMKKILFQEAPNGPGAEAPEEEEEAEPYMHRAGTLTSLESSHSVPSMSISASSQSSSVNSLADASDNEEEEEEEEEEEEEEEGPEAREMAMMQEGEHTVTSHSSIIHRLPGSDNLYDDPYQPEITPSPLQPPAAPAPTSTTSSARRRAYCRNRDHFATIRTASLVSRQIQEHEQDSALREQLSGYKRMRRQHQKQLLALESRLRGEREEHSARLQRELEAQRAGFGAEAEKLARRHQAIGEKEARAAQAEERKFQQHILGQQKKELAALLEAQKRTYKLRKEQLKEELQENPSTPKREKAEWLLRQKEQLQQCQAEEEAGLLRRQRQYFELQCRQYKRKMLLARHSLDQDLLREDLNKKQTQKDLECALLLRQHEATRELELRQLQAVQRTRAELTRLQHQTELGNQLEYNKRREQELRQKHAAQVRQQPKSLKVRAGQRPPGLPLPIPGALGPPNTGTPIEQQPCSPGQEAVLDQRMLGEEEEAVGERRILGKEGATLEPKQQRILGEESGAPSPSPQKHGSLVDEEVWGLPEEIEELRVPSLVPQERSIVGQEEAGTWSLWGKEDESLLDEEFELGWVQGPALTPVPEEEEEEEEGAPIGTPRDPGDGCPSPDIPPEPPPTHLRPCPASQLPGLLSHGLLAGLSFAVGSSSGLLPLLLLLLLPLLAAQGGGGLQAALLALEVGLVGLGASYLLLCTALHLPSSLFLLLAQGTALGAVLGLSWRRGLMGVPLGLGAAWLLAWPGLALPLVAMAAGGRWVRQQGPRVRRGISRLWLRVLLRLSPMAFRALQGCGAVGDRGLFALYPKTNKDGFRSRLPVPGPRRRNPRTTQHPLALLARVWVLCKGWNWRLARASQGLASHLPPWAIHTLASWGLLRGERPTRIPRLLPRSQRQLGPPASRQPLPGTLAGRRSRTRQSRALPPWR

[7] = target: Fibroblast growth factor receptor 1 (Homo sapiens) (UniProt P11362); assay: Inhibition of FGFR1 at 1 uM
Sequence of Fibroblast growth factor receptor 1 (Homo sapiens) (P11362 22-822 limits assumed): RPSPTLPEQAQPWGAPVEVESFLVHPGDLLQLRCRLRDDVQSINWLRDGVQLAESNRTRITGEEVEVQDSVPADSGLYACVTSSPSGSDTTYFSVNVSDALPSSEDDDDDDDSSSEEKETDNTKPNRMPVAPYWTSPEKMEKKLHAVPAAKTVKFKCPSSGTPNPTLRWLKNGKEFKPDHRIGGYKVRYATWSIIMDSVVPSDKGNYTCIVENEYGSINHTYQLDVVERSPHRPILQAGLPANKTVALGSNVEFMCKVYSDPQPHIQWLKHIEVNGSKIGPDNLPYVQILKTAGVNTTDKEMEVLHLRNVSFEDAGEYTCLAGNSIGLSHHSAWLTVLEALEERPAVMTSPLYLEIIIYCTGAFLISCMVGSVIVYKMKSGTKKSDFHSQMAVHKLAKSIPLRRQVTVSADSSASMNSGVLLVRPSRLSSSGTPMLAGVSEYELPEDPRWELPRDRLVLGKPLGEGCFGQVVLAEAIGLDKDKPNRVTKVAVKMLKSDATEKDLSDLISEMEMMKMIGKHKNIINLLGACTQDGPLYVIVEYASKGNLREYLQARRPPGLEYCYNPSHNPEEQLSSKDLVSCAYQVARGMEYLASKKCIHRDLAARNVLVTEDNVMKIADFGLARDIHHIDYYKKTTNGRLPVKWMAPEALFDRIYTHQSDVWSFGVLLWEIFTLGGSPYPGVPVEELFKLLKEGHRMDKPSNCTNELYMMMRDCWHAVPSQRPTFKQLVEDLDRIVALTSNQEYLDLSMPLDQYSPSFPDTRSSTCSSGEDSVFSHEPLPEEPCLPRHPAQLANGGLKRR

[8] = target: T3, Serine/threonine-protein kinase Sgk1 (Homo sapiens) (UniProt O00141); assay: Inhibition of SGK at 1 uM
T3 sequence (whole entry): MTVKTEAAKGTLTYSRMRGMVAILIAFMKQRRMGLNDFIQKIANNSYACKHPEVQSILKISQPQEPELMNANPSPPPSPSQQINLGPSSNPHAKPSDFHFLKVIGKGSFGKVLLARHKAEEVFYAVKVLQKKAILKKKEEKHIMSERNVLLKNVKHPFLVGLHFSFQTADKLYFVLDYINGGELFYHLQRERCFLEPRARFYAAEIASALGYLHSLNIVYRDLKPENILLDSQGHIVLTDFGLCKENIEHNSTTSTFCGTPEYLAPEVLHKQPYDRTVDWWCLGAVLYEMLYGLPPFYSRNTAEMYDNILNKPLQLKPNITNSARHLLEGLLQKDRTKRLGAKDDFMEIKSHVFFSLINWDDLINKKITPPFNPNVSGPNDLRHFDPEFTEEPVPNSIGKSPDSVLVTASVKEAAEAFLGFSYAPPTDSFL

Sequence of Angiopoietin-1 receptor (Homo sapiens) (Q02763 whole entry): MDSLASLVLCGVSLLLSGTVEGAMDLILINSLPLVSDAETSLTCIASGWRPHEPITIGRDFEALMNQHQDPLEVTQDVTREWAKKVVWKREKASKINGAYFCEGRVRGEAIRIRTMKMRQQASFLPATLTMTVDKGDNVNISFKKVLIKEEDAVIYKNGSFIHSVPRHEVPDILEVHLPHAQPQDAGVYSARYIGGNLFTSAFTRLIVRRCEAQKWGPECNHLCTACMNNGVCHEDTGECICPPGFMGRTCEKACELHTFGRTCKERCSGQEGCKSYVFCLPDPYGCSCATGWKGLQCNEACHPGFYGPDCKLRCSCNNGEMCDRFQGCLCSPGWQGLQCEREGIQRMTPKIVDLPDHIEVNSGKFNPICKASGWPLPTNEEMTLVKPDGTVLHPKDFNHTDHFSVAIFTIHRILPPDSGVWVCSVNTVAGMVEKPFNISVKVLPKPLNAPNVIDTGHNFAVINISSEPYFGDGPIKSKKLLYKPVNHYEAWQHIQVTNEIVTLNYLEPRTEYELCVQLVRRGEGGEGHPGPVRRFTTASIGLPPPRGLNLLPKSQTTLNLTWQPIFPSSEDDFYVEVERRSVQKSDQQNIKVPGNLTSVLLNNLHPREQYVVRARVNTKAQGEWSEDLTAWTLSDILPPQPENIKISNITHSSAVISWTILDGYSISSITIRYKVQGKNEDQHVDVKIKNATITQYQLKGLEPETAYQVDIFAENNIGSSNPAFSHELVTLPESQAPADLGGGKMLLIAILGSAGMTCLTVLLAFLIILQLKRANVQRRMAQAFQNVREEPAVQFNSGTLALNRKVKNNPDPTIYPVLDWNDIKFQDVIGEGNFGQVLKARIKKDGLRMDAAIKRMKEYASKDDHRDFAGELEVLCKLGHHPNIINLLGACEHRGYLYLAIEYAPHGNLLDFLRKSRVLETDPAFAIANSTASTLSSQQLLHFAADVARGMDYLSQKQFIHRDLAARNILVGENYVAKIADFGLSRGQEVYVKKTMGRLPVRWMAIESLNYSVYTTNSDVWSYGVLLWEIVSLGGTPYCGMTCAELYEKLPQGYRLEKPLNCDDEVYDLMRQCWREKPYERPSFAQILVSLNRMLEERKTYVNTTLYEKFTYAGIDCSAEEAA

Row | inhibition [1] [%] | IC50 [2] [nM] | inhibition [3] [%] | IC50 [4] [nM] | inhibition [5] [%] | inhibition [6] [%] | inhibition [7] [%] | inhibition [8] [%] | SMILES
1 | 5 | 200 | 32 | 300 | 3 | -5 | 6 | 30 | CC(=O)N1CC[C@@H](Nc2cncc(C(=O)c3cn(C(C)C)c4ncnc(N)c34)n2)[C@H]1c1ccccc1
2 | 19 | 70 | 73 | 80 | 1 | 4 | 7 | 61 | CC(=O)N1CC[C@@H](Nc2cncc(C(=O)c3cn(C(C)C)c4ncnc(N)c34)n2)[C@H]1c1ccc(F)cc1
3 | 10 | 70 | 62 | 50 | 7 | -1 | 17 | 48 | CC(C)n1cc(C(=O)c2cncc(N[C@@H]3CCN(C=O)[C@@H]3c3ccc(F)cc3)n2)c2c(N)ncnc21
